We go through 4 compounds from article PMC11865470 (Communications Biology, 2025).

Positions count from the first letter of the chain named. Like-named read-outs stand apart in the source and are kept apart here.

The subject of one test is Otop1 channel. The conditions noted are these: cited from earlier work.
Test [1] deals with T1, mouse Otop1 (mOtop1) channels (Mus musculus, UniProt Q80VM9).
T1 sequence (Q80VM9 1-600): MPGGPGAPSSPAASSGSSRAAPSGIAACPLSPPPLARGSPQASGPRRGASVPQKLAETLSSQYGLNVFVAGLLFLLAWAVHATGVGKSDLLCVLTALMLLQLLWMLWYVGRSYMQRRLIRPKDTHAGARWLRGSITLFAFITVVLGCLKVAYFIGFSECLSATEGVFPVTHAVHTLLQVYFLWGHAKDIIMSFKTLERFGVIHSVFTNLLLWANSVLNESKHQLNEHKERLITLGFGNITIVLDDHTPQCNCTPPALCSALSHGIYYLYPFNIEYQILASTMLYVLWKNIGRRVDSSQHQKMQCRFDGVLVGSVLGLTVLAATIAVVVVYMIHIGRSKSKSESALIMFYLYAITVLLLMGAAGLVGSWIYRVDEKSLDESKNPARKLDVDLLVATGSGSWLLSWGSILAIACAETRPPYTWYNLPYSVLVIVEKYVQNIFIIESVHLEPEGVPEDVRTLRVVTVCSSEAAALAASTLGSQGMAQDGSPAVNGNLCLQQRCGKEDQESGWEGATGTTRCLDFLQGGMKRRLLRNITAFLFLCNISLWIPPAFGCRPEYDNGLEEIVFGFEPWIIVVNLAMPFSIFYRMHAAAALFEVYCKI
In kind it is cell-based. Conditions: read-out: IC50, inhibition of mOtop1 currents, n = 5-6.

The target of a further test is T2, mOtop1/R554A (Mus musculus, UniProt Q80VM9, R554A).
T2 sequence (Q80VM9 1-600 R554A): T1 sequence (Q80VM9 1-600) with R554A
Put plainly: patch-clamp, mOtop1 mutant. The conditions noted are these: 1 mM Zn2+. The format is cell-based. In general terms: Patch clamp records ionic current or voltage across a cell membrane.

The subject of test [2] is HEK293 cells expressing merely pHmScarlet-mTurquise2. Put plainly: live cell intracellular pH imaging. The format is cell-based. Conditions: pH 5.0; nontransfected cells. Summed up: (§1)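 HEK293 cells were electroporated (180 V, 25 ms) with pHmScarlet-mTurquise2, with or without mOtop1, and imaged 24 h later. Cells sat in pH 7.4 solution (mM: 140 KCl, 10 NaCl, 1 MgCl2, 20 HEPES), then were shifted to pH 8.5 (Tris), 6.0 (MES) or 5.0 (HomoPIPES). Test compound was 10 μM in the stimulus solution, with acetic acid pH 5.0 as positive control. FpHmScarlet/FmTurquise2 ratio read every 2 s.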

In test [3] the target is T3, mOtop1 channels co-expressed in HEK293 cells (Mus musculus, UniProt Q80VM9).
T3 sequence (Q80VM9 1-600): T1 sequence (Q80VM9 1-600)
Put plainly: live cell intracellular pH imaging. In kind it is cell-based. The conditions noted are these: pH 5.0; mOtop1 transfected cells. Summed up:
as §1

Another test deals with mOtop1 channel. The conditions noted are these: read-out: EC50, activating Otop1 currents; neutral and acidic conditions; cited from earlier work.

`Nc1c(S(=O)(=O)O)cc(Nc2ccc(Nc3nc(Cl)nc(Nc4ccccc4S(=O)(=O)O)n3)c(S(=O)(=O)O)c2)c2c1C(=O)c1ccccc1C2=O` [Cibacron Blue 3G-A]: the “action on Otop1” value in the test with Otop1 channel is “moderate antagonist”. For `[Zn+2]` [Zn^2+], the IC50 (usually the midpoint of a concentration-inhibition curve) was 72 ± 9 µM in test [1] (currents activated by pH 5.5 alone) and 58 ± 13 µM in test [1] (currents activated by pH 5.5 with 10 μM MFaN). Also, the “effect on mOtop1/R554A currents” value at mOtop1/R554A was “significantly inhibited”. Regarding `CC(=O)O` [acetic acid, reference compound], the “pHi change, positive control” value in test [2] and in test [3] was “triggered dramatical pHi dropdown” throughout. In the case of `Cc1ccc(C(C)C)cc1O` [carvacrol], the concentration giving a half-maximal response (EC50) (as a rule, the concentration giving half of the maximal effect) with mOtop1 channel was about 700 µM.
